Measurements reported in ChEMBL document CHEMBL4680077, “Differentiation of skeletal osteogenic progenitor cells to osteoblasts with 3,4-diarylbenzopyran based amide derivatives: Novel osteogenic agents” (Eur J Med Chem, 2016).
Active and inactive are the calls of the source. The rule behind the calls is not given here.

Experiments:
[1] = Acute toxicity in Swiss albino mouse assessed as albumin level at 50 mg/kg, po measured after 7 days (reference value: 3.24 +/- 0.30 g/dL); format: organism-based; conditions: in vivo, 168 h, time 7 day
[2] = Acute toxicity in Swiss albino mouse assessed as absolute heart weight at 1000 mg/kg, po measured after 7 days (reference value: 0.12 g); format: organism-based; conditions: in vivo, 168 h, time 7 day
[3] = Clearance in Sprague-Dawley rat at 1 mg/kg, iv measured upto 24 hrs by LC-MS/MS analysis; format: ADME, organism-based; conditions: in vivo
[4] = Acute toxicity in Swiss albino mouse assessed as absolute uterus weight at 5 mg/kg, po measured after 7 days (reference value: 0.27+/- 0.07 g); format: organism-based; conditions: in vivo, 168 h, time 7 day
Calvarial osteoblast [5] = test: Induction of osteoblast differentiation in mouse calvarial osteoblast assessed as increase in OCN mRNA expression at 1 pM incubated for 48 hrs by qPCR analysis; format: functional, cell-based
In short: (§1)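 Calvarial osteoblasts were treated at 1 pM for 24 and 48 h. Total RNA was extracted with TRIzol, and cDNA was made from 2 µg RNA. qPCR ran 40 cycles for BMP-2, RUNX-2, OCN and collagen type 1, with normalization to GAPDH. Mean ± SEM of three independent experiments.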

[6] = Acute toxicity in Swiss albino mouse assessed as observational changes at 5 to 1000 mg/kg, po measured after 7 days; format: organism-based; conditions: in vivo, 168 h, dose 5-1000 mg/kg, time 7 day
In short: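 Acute oral toxicity per OECD guidelines 420, 423 and 425. Swiss albino mice received a single oral dose at 5, 50, 300 or 1000 mg kg1 body weight, with vehicle controls. Animals were watched for morbidity, mortality and observational changes over 7 days. Tail-vein blood was then taken for hematology and serum biochemistry. Organs were inspected at sacrifice. n = 6 per group.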

[7] = Acute toxicity in Swiss albino mouse assessed as relative kidney weight at 300 mg/kg, po measured after 7 days (reference value: 1.25 +/- 0.08 %); format: organism-based; conditions: in vivo, 168 h, time 7 day
[8] = Acute toxicity in Swiss albino mouse assessed as absolute kidney weight at 1000 mg/kg, po measured after 7 days (reference value: 0.29 +/- 0.02 g); format: organism-based; conditions: in vivo, 168 h, time 7 day
[9] = Acute toxicity in Swiss albino mouse assessed as absolute kidney weight at 300 mg/kg, po measured after 7 days (reference value: 0.29 +/- 0.02 g); format: organism-based; conditions: in vivo, 168 h, time 7 day
[10] = AUC (0 to 24 hrs) in Sprague-Dawley rat at 1 mg/kg, po measured upto 24 hrs by LC-MS/MS analysis; format: ADME, organism-based; set-up: route oral, dose 1 mg/kg, time <=24; conditions: in vivo
In short: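 Female Sprague-Dawley rats (n = 4 per route), fasted overnight (12-14 h); 1 mg/kg orally in 0.25% CMC suspension, or an i.v. tail-vein bolus in DMSO-PEG400-ethanol-water (4:3:1:2). Retro-orbital blood was taken up to 24 h, and plasma was extracted with n-hexane (halofantrine IS). LC-MS/MS linear range 0.5-200 ng/mL. AUC0-24 was calculated by the linear trapezoidal rule, non-compartmental; mean ± S.D.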

Calvarial osteoblast [11] = test: Induction of osteoblast differentiation in mouse calvarial osteoblast assessed as increase in ERbeta expression at 1 pM incubated for 48 hrs by Western blot analysis; format: functional, cell-based
In short: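 Calvarial osteoblasts at 60–70% confluence were treated ± compound for 48 h, with 100 pM E2 as positive control. Lysates (30 µg protein) were resolved on 10% SDS-PAGE, transferred to PVDF and probed for ER-α and ER-β with HRP secondaries and ECL detection. Bands were quantified by densitometry normalized to β-actin.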

Mus musculus = test: In vivo osteogenic activity in ovariectomized BALB/c mouse assessed as increase in bone stiffness at 1 to 10 mg/kg, po via gavage administered for 1 month by TKC Muromachi bone strength testing method; format: functional, organism-based; conditions: dose 1-10 mg/kg, time 1.0 months
In short: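 Ovariectomized balb/c mice were gavaged with 1 or 10 mg kg-1 daily for one month. Bones were then tested on a bone strength tester for energy, stiffness and force to break. Mean ± SEM compared with the Ovx vehicle group.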

[12] = Acute toxicity in Swiss albino mouse assessed as absolute lung weight at 300 mg/kg, po measured after 7 days (reference value: 0.16 +/- 0.01 g); format: organism-based; conditions: in vivo, 168 h, time 7 day
[13] = Acute toxicity in Swiss albino mouse assessed as creatinine level at 1000 mg/kg, po measured after 7 days (reference value: 0.97 +/- 0.07 mg/dL); format: organism-based; conditions: in vivo, 168 h, time 7 day
Calvarial osteoblast [14] = test: Induction of osteoblast differentiation in mouse calvarial osteoblast assessed as increase in BMP-2 mRNA expression at 1 pM incubated for 48 hrs by qPCR analysis; format: functional, cell-based; in short: as §1
[15] = Acute toxicity in Swiss albino mouse assessed as body weight at 5 mg/kg, po measured on day 7 (reference value: 22.75 +/- 0.38 g); format: organism-based; conditions: in vivo, 168 h, time 7 day
[16] = Acute toxicity in Swiss albino mouse assessed as RBC count at 300 mg/kg, po measured after 7 days (Rvb =6.0 +/- 0.28 million/mm3); format: organism-based; conditions: in vivo, 168 h, time 7 day
[17] = Acute toxicity in Swiss albino mouse assessed as reduced GSH level at 1000 mg/kg, po measured after 7 days (reference value: 18.20 +/- 1.56 ug/mg of protein); format: organism-based; conditions: in vivo, 168 h, time 7 day
[18] = Acute toxicity in Swiss albino mouse assessed as SGOT level at 5 mg/kg, po measured after 7 days (reference value: 31.99 +/- 3.37 U/L); format: organism-based; conditions: in vivo, 168 h, time 7 day
Calvarial osteoblast [19] = test: Induction of osteoblast differentiation in mouse calvarial osteoblast assessed as increase in RUNX-2 mRNA expression at 1 pM incubated for 24 hrs by qPCR analysis; format: functional, cell-based; in short: as §1
Calvarial osteoblast [20] = test: Induction of osteoblast differentiation in mouse calvarial osteoblast assessed as increase in collagen type 1 mRNA expression at 1 pM incubated for 24 and 48 hrs by qPCR analysis; format: functional, cell-based; in short: as §1
[21] = Acute toxicity in Swiss albino mouse assessed as tissue protein level at 300 mg/kg, po measured after 7 days (reference value: 0.029 +/- 0.004 mg/ml); format: organism-based; conditions: in vivo, 168 h, time 7 day
[22] = Initial concentration in Sprague-Dawley rat at 1 mg/kg, iv measured upto 24 hrs by LC-MS/MS analysis; format: ADME, organism-based; conditions: in vivo
[23] = Acute toxicity in Swiss albino mouse assessed as absolute heart weight at 5 mg/kg, po measured after 7 days (reference value: 0.12 g); format: organism-based; conditions: in vivo, 168 h, time 7 day
[24] = Acute toxicity in Swiss albino mouse assessed as creatinine level at 300 mg/kg, po measured after 7 days (reference value: 0.97 +/- 0.07 mg/dL); format: organism-based; conditions: in vivo, 168 h, time 7 day
[25] = Acute toxicity in Swiss albino mouse assessed as absolute uterus weight at 50 mg/kg, po measured after 7 days (reference value: 0.27+/- 0.07 g); format: organism-based; conditions: in vivo, 168 h, time 7 day
[26] = Acute toxicity in Swiss albino mouse assessed as triglycerides level at 50 mg/kg, po measured after 7 days (reference value: 58.51 +/- 10.82 mg/dL); format: organism-based; conditions: in vivo, 168 h, time 7 day
[27] = Acute toxicity in Swiss albino mouse assessed as albumin level at 5 mg/kg, po measured after 7 days (reference value: 3.24 +/- 0.30 g/dL); format: organism-based; conditions: in vivo, 168 h, time 7 day

## CCCCN(C)C(=O)CCCCOc1ccc([C@H]2c3ccc(OC)cc3OC(C)(C)[C@@H]2c2ccccc2)cc1
[1]
  Activity: 2.77 g/dL
[2]
  Activity: 0.12 g
[3]
  clearance: 18.4 mL/min/kg
[4]
  Activity: 0.3 g
Calvarial osteoblast [5]
  Activity: Active
[6]
  Activity: Non-Toxic
[7]
  Activity: 1.14%
[8]
  Activity: 0.29 g
[9]
  Activity: 0.27 g
[10]
  AUC(0-t): 114 ng·h/mL
Calvarial osteoblast [11]
  Activity: Active
Mus musculus
  Activity: Active
[12]
  Activity: 0.17 g
[13]
  Activity: 0.69 mg/dL
Calvarial osteoblast [14]
  Activity: Active
[15]
  Activity: 24.25 g
[16]
  Activity: 7.31 million/mm3
[17]
  Activity: 13.98 µg/mg
[18]
  Activity: 33.05 U/L
Calvarial osteoblast [19]
  Activity: Active
Calvarial osteoblast [20]
  Activity: Active
[21]
  Activity: 0.034 mg/mL
[22]
  C0 at 24 h: 610 ng/mL
[23]
  Activity: 0.12 g
[24]
  Activity: 0.97 mg/dL
[25]
  Activity: 0.24 g
[26]
  Activity: 83.78 mg/dL
[27]
  Activity: 3.97 g/dL
